From ChEMBL document CHEMBL1811845, “Modulation of GABAA-receptors by honokiol and derivatives: subtype selectivity and structure-activity relationship” (J Med Chem, 2011) come the findings set out here.

Data set [1] deals with T1, GABA-A receptor; GABA-A site (alpha1/beta2 interface) (Homo sapiens) (UniProt P14867+P47870). As to the kind of experiment: Modulation of GABA Aalpha1beta2 receptor expressed in Xenopus laevis oocytes assessed as potentiation of GABA-induced chloride current at holding potential -70 mV by two-microelectrode voltage clamp technique relative to GABA. Format: cell-based. The settings on record: Oocyte. Summed up: (§1)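 Oocytes were injected with α1, α2, α3 or α5 plus β2 cRNA at a 1:1 ratio and stored at 18 °C in ND96, pH 7.4. Enhancement was (I(GABA+compound)/IGABA)−1, and concentration-response data were Hill-fitted for EC50 and nH. Matched DMSO was ≤0.3%.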

In data set [2] the target is T2, GABA-A receptor; GABA-A site (alpha1/beta2 interface) (Homo sapiens, UniProt P14867+P47870).
T2 sequence (P14867 whole entry): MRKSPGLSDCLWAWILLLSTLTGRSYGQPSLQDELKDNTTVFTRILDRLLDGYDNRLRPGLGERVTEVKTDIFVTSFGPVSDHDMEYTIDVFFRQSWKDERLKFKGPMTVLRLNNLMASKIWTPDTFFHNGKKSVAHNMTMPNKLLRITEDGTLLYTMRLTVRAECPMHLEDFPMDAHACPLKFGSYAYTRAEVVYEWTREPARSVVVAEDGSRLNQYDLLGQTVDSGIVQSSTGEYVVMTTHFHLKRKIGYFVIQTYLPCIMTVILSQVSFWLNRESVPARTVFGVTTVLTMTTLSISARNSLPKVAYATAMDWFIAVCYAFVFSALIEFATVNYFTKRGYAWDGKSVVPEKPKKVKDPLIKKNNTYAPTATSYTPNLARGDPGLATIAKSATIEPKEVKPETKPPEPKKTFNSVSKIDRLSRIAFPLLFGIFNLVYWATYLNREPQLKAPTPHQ
T2 sequence (P47870 whole entry): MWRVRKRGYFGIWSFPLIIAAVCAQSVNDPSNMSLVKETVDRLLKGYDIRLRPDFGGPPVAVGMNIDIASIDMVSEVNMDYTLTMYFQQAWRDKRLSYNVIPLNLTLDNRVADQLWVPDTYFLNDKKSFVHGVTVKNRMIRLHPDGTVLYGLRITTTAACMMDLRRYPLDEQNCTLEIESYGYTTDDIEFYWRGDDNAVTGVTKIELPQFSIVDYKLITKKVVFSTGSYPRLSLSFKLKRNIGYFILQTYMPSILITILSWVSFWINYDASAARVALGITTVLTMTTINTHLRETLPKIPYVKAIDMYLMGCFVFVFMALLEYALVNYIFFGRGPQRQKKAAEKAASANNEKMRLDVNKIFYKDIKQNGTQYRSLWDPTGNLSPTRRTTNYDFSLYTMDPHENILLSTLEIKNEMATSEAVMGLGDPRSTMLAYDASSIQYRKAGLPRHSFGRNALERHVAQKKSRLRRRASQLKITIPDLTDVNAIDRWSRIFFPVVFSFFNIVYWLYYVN
Nature of the data set: Modulation of GABA Aalpha1beta2 receptor expressed in Xenopus laevis oocytes assessed as potentiation of GABA-induced chloride current at holding potential -70 mV by two-microelectrode voltage clamp technique. The format is cell-based, Oocyte. Summed up: (§2)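 Stage V–VI Xenopus oocytes, defolliculated with 2 mg/mL collagenase, injected with α(1, 2, 3 or 5) and β2 cRNAs mixed 1:1, then kept at 18 °C in ND96 (pH 7.4). Enhancement = I(GABA+compound)/IGABA − 1. Curves were Hill-fitted for EC50. Bath DMSO was at most 0.3%, matched in controls.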

Data set [3] concerns the target Gamma-aminobutyric acid receptor subunit alpha-3/ beta-2 (Homo sapiens) (UniProt P47870+P34903). Nature of the data set: Modulation of GABA Aalpha3beta2 receptor expressed in Xenopus laevis oocytes assessed as potentiation of GABA-induced chloride current at holding potential -70 mV by two-microelectrode voltage clamp technique relative to GABA. Format: cell-based. Particulars: Oocyte. In a few lines:
as §1

The target of data set [4] is T3, Gamma-aminobutyric acid receptor subunit alpha-3/ beta-2 (Homo sapiens, UniProt P34903+P47870).
T3 sequence (P47870 whole entry): T2 sequence (P47870 whole entry)
T3 sequence (P34903 whole entry): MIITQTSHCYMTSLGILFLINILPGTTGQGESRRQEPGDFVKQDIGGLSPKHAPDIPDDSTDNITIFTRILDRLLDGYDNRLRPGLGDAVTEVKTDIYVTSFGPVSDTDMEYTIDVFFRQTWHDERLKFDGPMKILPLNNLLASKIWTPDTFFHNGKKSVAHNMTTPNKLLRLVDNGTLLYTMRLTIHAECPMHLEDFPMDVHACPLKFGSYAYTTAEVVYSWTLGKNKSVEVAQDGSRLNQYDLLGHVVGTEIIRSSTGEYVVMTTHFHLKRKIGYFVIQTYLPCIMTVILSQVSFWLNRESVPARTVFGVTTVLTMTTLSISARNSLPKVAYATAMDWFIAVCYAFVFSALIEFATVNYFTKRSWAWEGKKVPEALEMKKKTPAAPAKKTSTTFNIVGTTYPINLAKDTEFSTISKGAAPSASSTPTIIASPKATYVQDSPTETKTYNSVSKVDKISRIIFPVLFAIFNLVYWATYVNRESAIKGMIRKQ
Nature of the data set: Modulation of GABA Aalpha3beta2 receptor expressed in Xenopus laevis oocytes assessed as potentiation of GABA-induced chloride current at holding potential -70 mV by two-microelectrode voltage clamp technique. Format: cell-based, Oocyte. Summed up: as §2

Data set [5] can be described thus: Octanol-water partition coefficient, log P of the compound. The format is physicochemical. The settings on record: read-out: logP.
For data set [6], the target named is Gamma-aminobutyric acid receptor subunit alpha-5/beta-2 (Homo sapiens) (UniProt P47870+P31644). Nature of the data set: Modulation of GABA Aalpha5beta2 receptor expressed in Xenopus laevis oocytes assessed as potentiation of GABA-induced chloride current at holding potential -70 mV by two-microelectrode voltage clamp technique relative to GABA. The format is cell-based. Particulars: Oocyte. Summed up: as §1

For data set [7], the target named is Gamma-aminobutyric acid receptor subunit alpha-2/beta-2 (Homo sapiens) (UniProt P47870+P47869). Nature of the data set: Modulation of GABA Aalpha2beta2 receptor expressed in Xenopus laevis oocytes assessed as potentiation of GABA-induced chloride current at holding potential -70 mV by two-microelectrode voltage clamp technique relative to GABA. Format: cell-based. Particulars: Oocyte. Summed up:
as §1

Data set [8] addresses T4, Gamma-aminobutyric acid receptor subunit alpha-5/beta-2 (Homo sapiens, UniProt P31644+P47870).
T4 sequence (P47870 whole entry): T2 sequence (P47870 whole entry)
T4 sequence (P31644 whole entry): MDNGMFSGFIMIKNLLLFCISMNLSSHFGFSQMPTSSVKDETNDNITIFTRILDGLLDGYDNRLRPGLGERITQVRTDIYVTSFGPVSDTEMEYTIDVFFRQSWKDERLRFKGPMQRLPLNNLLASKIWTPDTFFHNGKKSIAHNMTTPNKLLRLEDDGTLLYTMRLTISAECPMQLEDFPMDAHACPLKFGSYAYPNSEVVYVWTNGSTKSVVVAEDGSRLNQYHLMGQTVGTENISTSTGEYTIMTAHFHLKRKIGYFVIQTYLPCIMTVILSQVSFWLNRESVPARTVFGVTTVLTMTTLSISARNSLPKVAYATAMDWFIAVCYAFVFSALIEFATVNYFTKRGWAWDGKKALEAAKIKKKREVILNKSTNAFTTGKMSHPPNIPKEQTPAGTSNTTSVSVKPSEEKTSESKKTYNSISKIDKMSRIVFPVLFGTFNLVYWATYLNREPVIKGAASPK
Nature of the data set: Modulation of GABA Aalpha5beta2 receptor expressed in Xenopus laevis oocytes assessed as potentiation of GABA-induced chloride current at holding potential -70 mV by two-microelectrode voltage clamp technique. The format is cell-based, Oocyte. In a few lines: as §2

Data set [9] deals with T5, Gamma-aminobutyric acid receptor subunit alpha-2/beta-2 (Homo sapiens, UniProt P47869+P47870).
T5 sequence (P47870 whole entry): T2 sequence (P47870 whole entry)
T5 sequence (P47869 whole entry): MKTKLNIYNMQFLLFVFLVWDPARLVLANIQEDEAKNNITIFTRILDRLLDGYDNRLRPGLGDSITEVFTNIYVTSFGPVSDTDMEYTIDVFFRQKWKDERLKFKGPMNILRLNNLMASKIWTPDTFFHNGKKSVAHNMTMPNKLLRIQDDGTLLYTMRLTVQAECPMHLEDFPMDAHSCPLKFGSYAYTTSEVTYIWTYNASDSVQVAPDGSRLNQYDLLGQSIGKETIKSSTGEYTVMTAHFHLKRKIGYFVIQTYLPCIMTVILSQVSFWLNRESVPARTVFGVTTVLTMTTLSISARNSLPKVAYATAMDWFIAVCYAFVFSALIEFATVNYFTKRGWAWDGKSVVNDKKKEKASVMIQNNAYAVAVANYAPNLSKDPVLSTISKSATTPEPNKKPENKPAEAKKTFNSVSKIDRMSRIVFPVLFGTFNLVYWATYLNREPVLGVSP
As to the kind of experiment: Modulation of GABA Aalpha2beta2 receptor expressed in Xenopus laevis oocytes assessed as potentiation of GABA-induced chloride current at holding potential -70 mV by two-microelectrode voltage clamp technique. The format is cell-based, Oocyte. Summed up:
as §2

Data set [10] deals with T1, GABA-A receptor; GABA-A site (alpha1/beta2 interface) (Homo sapiens). As to the kind of experiment: Modulation of GABA Aalpha1beta2 receptor expressed in Xenopus laevis oocytes assessed as potentiation of GABA-induced chloride current at holding potential -70 mV at 30 uM by two-microelectrode voltage clamp technique relative to GABA. The settings on record: Oocyte. Format: cell-based. In a few lines: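 Single-concentration screen at 30 μM on α1β2 receptors (cRNA 1:1) in Xenopus oocytes. Enhancement was (I(GABA+compound)/IGABA)−1. DMSO was matched in control and test solutions, maximum 0.3% in the bath.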

The subject of the next data set is Oocyte. As to the kind of experiment: Modulation of GABA alpha1beta2gamma2s receptor expressed in Xenopus laevis oocytes assessed as potentiation of GABA-induced chloride current at holding potential -70 mV at 300 nM by two-microelectrode voltage clamp technique relative to GABA. The format is cell-based. In a few lines:
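Xenopus oocytes were injected with α1, β2 and γ2s cRNAs mixed 1:1:10 and stored at +18 °C in ND96 at pH 7.4. Chloride current was recorded by two-electrode voltage clamp at -70 mV and ambient temperature. Compound was co-applied with GABA at 3–7% of maximal current, set for each oocyte. Enhancement was calculated as (I(GABA+compound)/IGABA) − 1 with matched DMSO.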

With `C=CCc1cc(NC(C)=O)c(O)c(-c2ccc(OC)c(CC=C)c2)c1`, the Smax turned out to be 2600% in data set [1], 3670% in data set [3], 1010% in [6] and 5200% in data set [7]. The EC50 stood at 3.8 µM in data set [2], 9 µM in data set [4], 2.3 µM in [8] and 7.9 µM in [9]. Moreover, in [5], the logP was determined as 4.75. Also, in [10], the Activity was 2630%.
Turning to `CN1C(=O)CN=C(c2ccccc2)c2cc(Cl)ccc21`, the Activity in the data set with Oocyte stood at 104%.
In the case of `CCCc1cc(N)c(O)c(-c2ccc(OC)c(CCC)c2)c1`, the Smax in data set [1] was 2260%; in data set [3], 2380%; in [6], 1870%; in data set [7] it was 2980%. Moreover, the 50% effective concentration (EC50) came out at 9.2 µM in data set [2], 8.4 µM in [4], 5.3 µM in data set [8] and 3.2 µM in data set [9]. The logP in [5] stood at 5.38. The Activity in [10] was found to be 2020%.

By EC50 is commonly meant the concentration that produces a half-maximal response. As a reminder, the logP is a log measure of how a compound divides between an organic and an aqueous phase.
